Test results: article PMC6287576 (International Journal for Parasitology: Drugs and Drug …, 2018)
In brackets after ≈: the same amount, converted by molar mass. Counter-ions that a name gives are not always drawn.

Columns and labels:
[1] = tested on: H. contortus L3 larvae, anthelmintic-susceptible Weybridge isolate; experiment: Automated larval migration assay; conditions: Haemonchus contortus, read-out: IC50 (L3 migration, ALMA)
[2] = tested on: H. contortus L3 larvae, Lev/Pyr/Ivm multi-resistant Kokstad isolate; experiment: Automated larval migration assay; set-up: species or system Haemonchus contortus; conditions: for IC50: Haemonchus contortus, read-out: IC50 (L3 migration, ALMA); for resistance factor between Kok and Wey: based on respective ALMA IC50 values
C. elegans L-AChR [3] = conditions: recombinant C. elegans L-AChR in Xenopus oocytes; ref Boulin et al., 2008; cited from earlier work
[4] = tested on: recombinant A. suum N-AChR; conditions: ref Zheng et al., 2017; cited from earlier work
[5] = tested on: C. elegans Bristol N2 (wild type); experiment: C. elegans paralysis assay, N2; set-up: species or system Caenorhabditis elegans; conditions: agar plate containing 31 mM drug, 15-60 min
[6] = tested on: C. elegans acr-16 (ok789) mutant lacking N-AChR; experiment: C. elegans paralysis assay, acr-16 mutant; set-up: species or system Caenorhabditis elegans; conditions: agar plate containing 31 mM drug, 15-60 min
[7] = tested on: C. elegans lev-8 (ok1519) mutant lacking L-AChR; experiment: C. elegans paralysis assay, lev-8 mutant; set-up: species or system Caenorhabditis elegans; conditions: agar plate containing 31 mM drug, 15-60 min
[8] = target: T1, C. elegans N-AChR (ACR-16) (Caenorhabditis elegans, UniProt P48180); experiment: Two-electrode voltage-clamp, Cel-N-AChR in Xenopus oocytes; format: cell-based; conditions: for Hill slope: Cel N-AChR
T1 sequence (P48180 20-498): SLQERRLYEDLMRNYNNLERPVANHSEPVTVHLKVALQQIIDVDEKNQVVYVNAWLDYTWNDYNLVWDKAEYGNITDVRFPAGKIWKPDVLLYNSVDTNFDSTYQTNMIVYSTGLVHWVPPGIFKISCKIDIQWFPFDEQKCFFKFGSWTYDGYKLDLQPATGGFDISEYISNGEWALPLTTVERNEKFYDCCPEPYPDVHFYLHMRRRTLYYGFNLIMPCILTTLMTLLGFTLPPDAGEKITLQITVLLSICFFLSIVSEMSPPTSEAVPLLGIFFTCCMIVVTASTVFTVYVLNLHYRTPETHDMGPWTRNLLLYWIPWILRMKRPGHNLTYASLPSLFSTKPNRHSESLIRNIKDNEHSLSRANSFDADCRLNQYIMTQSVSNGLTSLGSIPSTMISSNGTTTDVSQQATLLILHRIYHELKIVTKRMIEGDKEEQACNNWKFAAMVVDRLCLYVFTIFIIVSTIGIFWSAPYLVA

[9] = target: T2, P. equorum N-AChR (ACR-16) (Parascaris equorum, UniProt A0A3S9VMQ8); experiment: Two-electrode voltage-clamp, Peq-N-AChR in Xenopus oocytes; format: cell-based; conditions: for Hill slope: Peq N-AChR; for current elicited by perfusion: Peq-N-AChR, 100 μM
T2 sequence (A0A3S9VMQ8 25-504): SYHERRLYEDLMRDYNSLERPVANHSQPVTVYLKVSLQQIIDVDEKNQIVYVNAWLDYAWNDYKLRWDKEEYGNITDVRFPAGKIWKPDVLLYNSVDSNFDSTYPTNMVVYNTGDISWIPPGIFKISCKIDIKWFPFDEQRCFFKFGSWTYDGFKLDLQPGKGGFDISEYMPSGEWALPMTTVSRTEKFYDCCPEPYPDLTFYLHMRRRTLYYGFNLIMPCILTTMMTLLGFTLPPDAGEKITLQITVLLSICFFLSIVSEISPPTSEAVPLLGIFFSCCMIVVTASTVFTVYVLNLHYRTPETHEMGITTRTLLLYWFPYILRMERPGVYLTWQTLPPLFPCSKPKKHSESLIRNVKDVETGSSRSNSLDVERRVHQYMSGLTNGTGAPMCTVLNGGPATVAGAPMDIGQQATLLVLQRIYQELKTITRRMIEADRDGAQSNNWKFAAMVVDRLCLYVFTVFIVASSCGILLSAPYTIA

C. elegans L-AChR [10] = experiment: Two-electrode voltage-clamp, Cel-L-AChR in Xenopus oocytes; format: cell-based, Caenorhabditis elegans; conditions: 100 μM
H. contortus L-AChR-1 = experiment: Two-electrode voltage-clamp, Hco-L-AChR-1 in Xenopus oocytes; format: cell-based, Haemonchus contortus; conditions: 100 μM
H. contortus L-AChR-2 = experiment: Two-electrode voltage-clamp, Hco-L-AChR-2 in Xenopus oocytes; format: cell-based, Haemonchus contortus; conditions: 100 μM
[11] = tested on: H. contortus Weybridge isolate (eggs); experiment: Egg hatch assay, Weybridge isolate; set-up: species or system Haemonchus contortus; conditions: triplicate
Method in brief: (§1)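 Benzimidazole test compound applied to eggs of each sheep-passaged isolate to establish benzimidazole susceptibility or resistance status. Method followed a published egg hatch protocol. ED50 reported in μg/ml, from triplicate tests.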

[12] = tested on: H. contortus Kokstad isolate (eggs); experiment: Egg hatch assay, Kokstad isolate; set-up: species or system Haemonchus contortus; conditions: triplicate
Method in brief: as §1

Molecule	IC50 [1] [µM]	IC50 [2] [µM]	resistance factor between Kok and Wey [2]	effect on motility (paralysis) [5]	effect on motility (paralysis) [6]	effect on motility (paralysis) [7]	Hill slope [8]	current elicited by perfusion ([8]; Cel-N-AChR, 100 μM)	Hill slope [9]	current elicited by perfusion [9]	response of oocytes (C. elegans L-AChR [10])	response of oocytes (H. contortus L-AChR-1)	response of oocytes (H. contortus L-AChR-2)	EC50 [8] [µM]	also measured
c1ccc([C@H]2CN3CCSC3=N2)cc1 [Levamisole, (−)-tetramisole hydrochloride]	1.14 ± 0.03	14 ± 0.35	12.3												sensitivity of recombinant receptor (C. elegans L-AChR [3]): sensitive
C#Cc1cncc([C@@H]2CCCCN2)c1 [(S)-5-ethynyl-anabasine]															agonist potency [4]: higher agonist potency than other nicotine alkaloids
(±)-nornicotine				affected	significantly less sensitive	affected	2.7 ± 0.4	very similar currents as for Nic	1.9 ± 0.3	very similar currents as for Nic	failed to induce significant response	failed to induce significant response	very small currents on few oocytes		
c1cncc([C@@H]2CCCCN2)c1 [Anabasine, anabasine]	179 ± 7.9	141 ± 6.9		affected	significantly less sensitive	affected	2.4 ± 0.4	very similar currents as for Nic	1.8 ± 0.2	very similar currents as for Nic	failed to induce significant response	failed to induce significant response	very small currents on few oocytes	27.5 ± 0.9	EC50 [9]: 1.7 ± 0.1 µM
CN1CCC[C@H]1c1cccnc1 [Nicotine, (−)-nicotine hydrogen tartrate]	611 ± 55.1	1170 ± 67.7		affected	significantly less sensitive	affected	2.2 ± 0.2		1.7 ± 0.2		failed to induce significant response	failed to induce significant response	responded robustly	15.1 ± 1.3	% of ACh response ([8]; Cel-N-AChR, 100 μM): 79.5 ± 7.5%; EC50 [9]: 2.9 ± 0.5 µM; Emax at 100 µM ([9]; read-out: % of ACh response): 96.6 ± 9.2%; sensitivity of recombinant receptor (C. elegans L-AChR [3]): insensitive
CC(=O)OCC[N+](C)(C)C [Acetylcholine, Acetylcholine chloride]							2.1 ± 0.4	robust currents in the μA range	2.0 ± 0.2	robust currents in the μA range				22 ± 1.2	
CN1CCCN=C1/C=C/c1cccs1 [Pyrantel, pyrantel citrate]	0.77 ± 0.01	18.5 ± 1.32	23.9												
ivermectin			15.1												
c1ccc2[nH]c(-c3cscn3)nc2c1 [TBZ, thiabendazole]															ED50 (egg hatch assay) [11]: 0.024 ± 0.001 µg/mL (≈ 0.119 µM); ED50 (egg hatch assay) [12]: 0.437 ± 0.205 µg/mL (≈ 2.17 µM)
